In experiment [1] the target is T1, Tyrosine-protein phosphatase non-receptor type 11 (Homo sapiens, UniProt Q06124).
T1 sequence (Q06124 whole entry): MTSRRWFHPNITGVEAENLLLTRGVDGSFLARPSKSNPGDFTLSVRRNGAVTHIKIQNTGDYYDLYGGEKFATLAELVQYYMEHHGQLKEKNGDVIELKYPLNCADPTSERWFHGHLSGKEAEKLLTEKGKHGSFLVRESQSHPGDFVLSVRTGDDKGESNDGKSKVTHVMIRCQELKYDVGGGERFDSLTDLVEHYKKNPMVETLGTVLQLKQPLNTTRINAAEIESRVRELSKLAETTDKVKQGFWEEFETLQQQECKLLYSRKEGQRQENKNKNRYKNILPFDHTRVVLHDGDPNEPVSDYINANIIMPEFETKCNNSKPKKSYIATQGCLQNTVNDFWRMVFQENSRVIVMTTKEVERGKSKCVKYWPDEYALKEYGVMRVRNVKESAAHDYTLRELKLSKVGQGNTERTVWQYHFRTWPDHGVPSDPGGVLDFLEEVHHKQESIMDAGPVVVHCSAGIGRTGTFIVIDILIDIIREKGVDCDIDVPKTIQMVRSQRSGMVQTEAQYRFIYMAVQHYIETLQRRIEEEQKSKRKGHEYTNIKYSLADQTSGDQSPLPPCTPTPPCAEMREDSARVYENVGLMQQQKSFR
Briefly: Inhibition of SHP2 (unknown origin) using p-nitrophenyl phosphate substrate by microplate spectrophotometry.

In experiment [2] the target is T2, Tyrosine-protein phosphatase non-receptor type 11 (Homo sapiens) (UniProt Q06124).
T2 sequence (whole entry): T1 sequence (Q06124 whole entry)
The experiment is described as follows: Inhibition of SHP2 in human NCI-H1975 cells assessed as reduction in EGF-induced Erk1/2 phosphorylation at 2 uM after 60 mins by immunoblot analysis. It counts as cell-based. Summed up: (§1)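 H1975 cells serum-starved overnight, treated with vehicle or compound for 3 h, then left unstimulated or stimulated with 5 ng/mL EGF for 60 min. Lysates resolved by SDS-PAGE and immunoblotted for paxillin pY118 and phospho-Erk1/2.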
(In western blotting, separated proteins are transferred to a membrane and probed.)

The target in experiment [3] is T2, Tyrosine-protein phosphatase non-receptor type 11 (Homo sapiens). Briefly: Inhibition of SHP2 dephosphorylation activity in human NCI-H1975 cells assessed as increase in paxillin (pY118) phosphorylation at 2 uM after 60 mins by immunoblot analysis. It counts as cell-based. Also on record: Activity: scale not given: the % may be the effect or the level left. In a few lines:
as §1

Experiment [4] deals with NCI-H1975. Briefly: Effect on PMA-induced Erk1/2 phosphorylation in human NCI-H1975 cells at 0.5 to 2 uM after 30 mins by immunoblot analysis. The class given is functional, cell-based.
The species entered for experiment [5] is Mus musculus. Briefly: Anticancer activity against mouse 32D cells bearing KITD814V mutant assessed as ligand dependent growth inhibition at 1 uM measured after 6 hrs. The class given is functional, cell-based. As to conditions: in the assay text read “ligand independent” for “ligand dependent”. In a few lines:
(§2)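 32D myeloid cells retrovirally transduced with WT KIT or KITD814V and sorted on EGFP. Starved 6–8 h in IMDM/0.2% BSA without serum or growth factors. Plated at 5×10^4 cells in triplicate in IMDM/10% FBS, with 10 ng/mL IL-3 for WT KIT and no growth factors for KITD814V, ± inhibitor. Cultured 48 h, pulsed 6 h with 1.0 μCi [3H]thymidine, CPM counted. Four independent experiments.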

The target in experiment [6] is Mast/stem cell growth factor receptor Kit (Homo sapiens) (UniProt P10721). The experiment is described as follows: Effect on wild type KIT (unknown origin) expressed in serum starved mouse 32D cells assessed as effect on Erk1/2 activation at 1 to 5 uM measured after 2 hrs by immunoblot analysis. The class given is cell-based. Summed up:
(§3)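 Sorted 32D cells expressing WT KIT or KITD814V, starved of serum and growth factors for 6 h. Treated with compound for 2 h, then lysed in NP-40 buffer with phosphatase and protease inhibitors. Equal protein amounts immunoblotted for phospho and total Akt and Erk1/2, ECL detection. Two independent experiments.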

Experiment [7] has as its system Bone marrow cell. The experiment is described as follows: Reduction in growth of C57BL/6 mouse Bone marrow cell bearing KITD814V mutant at 1 uM after 6 hrs. The class given is functional, cell-based.
The subject of experiment [8] is NCI-H1975. The experiment is described as follows: Anticancer activity against human NCI-H1975 cells after 2 days by MTT assay. It counts as functional, cell-based. Summed up:
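H1975 NSCLC cells in RPMI-1640 with 10% FBS at 37 °C, 5% CO2. 3×10^3 cells/well, treated 2 days in RPMI-1640 with 0.5% FBS. MTT at 50 μg/mL for 3–4 h, formazan dissolved in DMSO, OD read at 540 nm. Media-only wells used for background. IC50 from dose–response.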

The species entered for experiment [9] is Mus musculus. Briefly: Anticancer activity against mouse 32D cells bearing KITD814V mutant assessed as ligand dependent growth inhibition at 5 uM measured after 6 hrs. It counts as functional, cell-based. As to conditions: in the assay text read “ligand independent” for “ligand dependent”. In a few lines:
as §2

The next experiment relates to SK-BR-3. Briefly: Anticancer activity against human SKBR3 cells assessed as growth inhibition at 3 uM measured within 24 hrs by matrigel assay. The class given is functional, cell-based. Summed up:
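About 300000 SKBR3 cells seeded into 150 μL growth factor reduced Matrigel. Three dishes per condition received medium containing DMSO vehicle or compound. Colonies imaged every 24 h under a stereo microscope. Cross-sectional area of individual colonies measured from the images.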

Experiment [10] deals with T2, Tyrosine-protein phosphatase non-receptor type 11 (Homo sapiens). The experiment is described as follows: Inhibition of SHP2 dephosphorylation activity in human NCI-H1975 cells assessed as increase in paxillin (pY118) phosphorylation after 60 mins by immunoblot analysis. The class given is cell-based. In a few lines:
as §1

Experiment [11] addresses Mast/stem cell growth factor receptor Kit (Homo sapiens) (UniProt P10721). Briefly: Effect on wild type KIT (unknown origin) expressed in serum starved mouse 32D cells assessed as effect on Akt activation at 1 to 5 uM measured after 2 hrs by immunoblot analysis. It counts as cell-based. Summed up: as §3
The target in experiment [12] is Receptor-type tyrosine-protein phosphatase alpha (Homo sapiens, UniProt P18433). The experiment is described as follows: Inhibition of PTPalpha (unknown origin).
The target in experiment [13] is Mast/stem cell growth factor receptor Kit (Homo sapiens) (UniProt P10721). The experiment is described as follows: Inhibition of KIT D814V mutant (unknown origin) expressed in serum starved mouse 32D cells assessed as inhibition of total Erk1/2 activation at 1 to 5 uM measured after 2 hrs by immunoblot analysis. It counts as cell-based. In a few lines: as §3
In experiment [14] the test system is Bone marrow cell. The experiment is described as follows: Reduction in growth of C57BL/6 mouse Bone marrow cell bearing KITD814V mutant at 5 uM after 6 hrs. It counts as functional, cell-based.
The target of experiment [15] is T2, Tyrosine-protein phosphatase non-receptor type 11 (Homo sapiens). Briefly: Inhibition of SHP2 in human NCI-H1975 cells assessed as reduction in EGF-induced Erk1/2 phosphorylation after 60 mins by immunoblot analysis. The class given is cell-based. Summed up: as §1
Experiment [16] has the same target. Briefly: Inhibition of SHP2 in human NCI-H1975 cells assessed as reduction in EGF-induced Erk1/2 phosphorylation after 60 mins by immunoblot analysis in presence of SHP2 siRNA. The class given is cell-based. Summed up:
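H1975 cells transfected with SHP2 or scrambled siRNA using Lipofectamine 2000 for 6 h, then recovered in RPMI1640 with 10% FBS. Serum-starved overnight, treated with compound for 3 h, stimulated with 5 ng/mL EGF for 60 min. Phospho-Erk1/2 measured by immunoblot.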

Experiment [17] shares this target. The experiment is described as follows: Inhibition of SHP2 in human SKBR3 cells assessed as inhibition of total Akt phosphorylation level at 1 to 10 uM measured after 4 days by matrigel assay. It counts as cell-based. As to conditions: SK-BR-3. Summed up: (§4)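 SKBR3 cells grown in Matrigel with vehicle or compound (1 to 10 μM), three dishes per condition. After 4 days cells recovered from Matrigel and lysed in PLC buffer with protease inhibitors. Total and phospho Erk1/2 and Akt detected by SDS-PAGE immunoblot.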

Experiment [18] has the same target. The experiment is described as follows: Inhibition of SHP2 in human SKBR3 cells assessed as inhibition of total Erk1/2 phosphorylation level at 1 to 10 uM measured after 4 days by matrigel assay. The class given is cell-based. As to conditions: SK-BR-3. In a few lines:
as §4

The species named for experiment [19] is Mus musculus. Briefly: Anticancer activity against mouse 32D cells bearing wild-type KIT assessed as ligand dependent growth inhibition at 1 to 5 uM measured after 6 hrs. It counts as functional, cell-based. Summed up:
as §2

For experiment [20], the target named is Receptor-type tyrosine-protein phosphatase epsilon (Homo sapiens, UniProt P23469). Briefly: Inhibition of PTPepsilon (unknown origin).
Experiment [21] deals with Mast/stem cell growth factor receptor Kit (Homo sapiens) (UniProt P10721). The experiment is described as follows: Inhibition of KIT D814V mutant (unknown origin) expressed in serum starved mouse 32D cells assessed as inhibition of Akt activation at 1 to 5 uM measured after 2 hrs by immunoblot analysis. The class given is cell-based. Summed up:
as §3

Our source for the IC50, inhibition and Activity values is ChEMBL document CHEMBL3352034, “Therapeutic potential of targeting the oncogenic SHP2 phosphatase” (J Med Chem, 2014).

Calls of active or inactive are those of the source. The rule behind the calls is not given here.

For orientation: IC50 means the concentration needed to halve the response being measured. In general, inhibition refers to the percentage by which the read-out fell short of the control.

Mast/stem cell growth factor receptor Kit (Homo sapiens), sequence (P10721 whole entry): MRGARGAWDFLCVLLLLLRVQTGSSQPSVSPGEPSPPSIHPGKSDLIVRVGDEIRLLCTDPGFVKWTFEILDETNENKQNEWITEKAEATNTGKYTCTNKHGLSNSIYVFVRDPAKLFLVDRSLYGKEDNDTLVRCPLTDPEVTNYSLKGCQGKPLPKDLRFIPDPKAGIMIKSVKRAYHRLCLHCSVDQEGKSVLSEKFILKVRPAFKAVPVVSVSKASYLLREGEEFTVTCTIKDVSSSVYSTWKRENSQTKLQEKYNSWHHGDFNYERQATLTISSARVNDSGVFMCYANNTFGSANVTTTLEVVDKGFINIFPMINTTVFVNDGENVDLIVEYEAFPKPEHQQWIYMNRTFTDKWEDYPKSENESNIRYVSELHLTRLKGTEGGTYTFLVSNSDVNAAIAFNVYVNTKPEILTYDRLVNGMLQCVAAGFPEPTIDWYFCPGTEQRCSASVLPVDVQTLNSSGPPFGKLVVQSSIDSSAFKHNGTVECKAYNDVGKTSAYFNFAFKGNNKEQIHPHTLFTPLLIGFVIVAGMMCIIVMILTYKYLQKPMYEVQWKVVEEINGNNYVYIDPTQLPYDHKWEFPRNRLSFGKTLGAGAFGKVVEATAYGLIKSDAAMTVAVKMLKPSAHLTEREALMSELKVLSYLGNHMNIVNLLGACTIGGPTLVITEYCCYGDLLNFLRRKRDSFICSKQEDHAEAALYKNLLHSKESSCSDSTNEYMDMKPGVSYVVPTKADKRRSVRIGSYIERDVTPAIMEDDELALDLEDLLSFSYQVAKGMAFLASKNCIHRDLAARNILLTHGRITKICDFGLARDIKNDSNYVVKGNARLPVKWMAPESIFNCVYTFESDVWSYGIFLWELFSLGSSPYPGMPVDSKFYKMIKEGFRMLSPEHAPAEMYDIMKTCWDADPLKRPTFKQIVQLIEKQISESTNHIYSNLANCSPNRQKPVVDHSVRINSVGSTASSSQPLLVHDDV
Receptor-type tyrosine-protein phosphatase alpha, sequence (P18433 whole entry): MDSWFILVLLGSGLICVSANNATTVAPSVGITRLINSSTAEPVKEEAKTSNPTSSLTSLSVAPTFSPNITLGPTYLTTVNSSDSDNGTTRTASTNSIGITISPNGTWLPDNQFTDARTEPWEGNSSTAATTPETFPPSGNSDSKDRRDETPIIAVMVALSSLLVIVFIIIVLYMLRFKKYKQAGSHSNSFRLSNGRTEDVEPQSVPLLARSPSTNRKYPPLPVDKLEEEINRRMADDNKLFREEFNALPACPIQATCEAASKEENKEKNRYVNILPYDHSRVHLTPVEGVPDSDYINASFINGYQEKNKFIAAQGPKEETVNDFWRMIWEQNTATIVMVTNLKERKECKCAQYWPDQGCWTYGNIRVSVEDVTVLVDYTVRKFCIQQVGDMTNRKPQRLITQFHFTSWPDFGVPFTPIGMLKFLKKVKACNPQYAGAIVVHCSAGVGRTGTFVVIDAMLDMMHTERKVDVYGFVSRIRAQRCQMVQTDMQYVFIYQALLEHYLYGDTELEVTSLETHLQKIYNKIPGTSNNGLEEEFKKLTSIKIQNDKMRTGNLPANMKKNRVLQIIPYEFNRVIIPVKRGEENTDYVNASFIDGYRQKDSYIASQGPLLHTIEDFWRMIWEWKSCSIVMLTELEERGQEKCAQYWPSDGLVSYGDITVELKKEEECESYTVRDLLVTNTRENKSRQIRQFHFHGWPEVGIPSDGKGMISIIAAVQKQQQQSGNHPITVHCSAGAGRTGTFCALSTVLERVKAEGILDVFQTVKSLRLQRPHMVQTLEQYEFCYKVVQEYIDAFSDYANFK
Receptor-type tyrosine-protein phosphatase epsilon, sequence (P23469 whole entry): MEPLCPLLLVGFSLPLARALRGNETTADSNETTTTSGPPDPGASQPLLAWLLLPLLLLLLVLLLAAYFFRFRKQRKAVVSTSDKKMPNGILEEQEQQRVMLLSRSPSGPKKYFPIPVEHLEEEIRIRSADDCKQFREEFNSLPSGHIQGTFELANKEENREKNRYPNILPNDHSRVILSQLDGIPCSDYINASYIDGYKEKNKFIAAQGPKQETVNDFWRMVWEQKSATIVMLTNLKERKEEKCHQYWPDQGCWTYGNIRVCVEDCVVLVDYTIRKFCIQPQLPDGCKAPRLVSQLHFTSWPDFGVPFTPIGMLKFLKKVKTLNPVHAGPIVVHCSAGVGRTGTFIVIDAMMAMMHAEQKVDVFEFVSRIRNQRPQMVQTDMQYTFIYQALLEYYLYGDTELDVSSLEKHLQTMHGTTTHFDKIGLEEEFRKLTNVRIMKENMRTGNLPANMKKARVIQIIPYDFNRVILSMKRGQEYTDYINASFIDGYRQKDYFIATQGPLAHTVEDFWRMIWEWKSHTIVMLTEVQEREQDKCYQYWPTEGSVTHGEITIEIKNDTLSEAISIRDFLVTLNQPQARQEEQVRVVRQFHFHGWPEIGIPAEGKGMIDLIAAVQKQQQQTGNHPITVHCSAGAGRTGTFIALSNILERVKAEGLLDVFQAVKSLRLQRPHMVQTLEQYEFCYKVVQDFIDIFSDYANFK

In the case of `CCCN(CC1CC1)C(=O)CCC(=O)Nc1cccc(-c2c(I)c3cc(C(=O)O)c(O)cc3n2C)c1`, in experiment [1], the IC50 is over 20 µM.
Consider `Cn1c(-c2cccc(NC(=O)C(=O)O)c2)c(I)c2cc(C(=O)O)c(O)cc21`, for which the inhibition entry in experiment [2] and in experiment [3] was “inactive” in each case.
Take `Cn1c(-c2cccc(NC(=O)C(=O)Nc3ccc(-c4ccsc4)cc3)c2)c(I)c2cc(C(=O)O)c(O)cc21`: the inhibition was 40% in experiment [2]; “Dose-dependent effect” in the experiment on NCI-H1975 [8]; “Dose-dependent effect” in experiment [10]; “Dose-dependent effect” in [13]; “Dose-dependent effect” in [15]; “Dose-dependent effect” in [21]. In addition, the result with NCI-H1975 [4] was inactive. Further, the inhibition result (in the experiment listed under Mus musculus [5]; with Bone marrow cell [7]; in the experiment filed under Mus musculus [9]; in the experiment on SK-BR-3; in the experiment on Bone marrow cell [14]; in experiment [17]) was “Active” throughout. In [18], the inhibition entry is “Active”. Moreover, the inhibition result (in [6]; in [11]; in experiment [16]; in the experiment filed under Mus musculus [19]) was “inactive” in each case. The IC50 was 0.17 µM in the experiment on NCI-H1975 [8] (NCI-H1975, 48 h); over 100 µM in experiment [12]; over 20 µM in [20]. Also, in [3], the Activity is 30%.
As for `Cn1c(-c2ccccc2)c(-c2cn(CCC(=O)Nc3ccc(-c4ccccc4)cc3)nn2)c2cc(C(=O)O)c(O)cc21`, the inhibition entry in the experiment filed under Mus musculus [9] is “Active”. Also, the inhibition entry in the experiment filed under Mus musculus [19] is “inactive”.
